Results on 54 variants are retold here after the RNAGym collection of RNA variant scans (doi:10.1101/gad.245936.114).

Sequences and labels used below:
B1: tRNA (parent)
chain: CUCUCGGUAGCCAAGUUGGUUUAAGGCGCAAGACUUUAAUUUAUCACUACGAAAUCUUGAGAUCGGGCGUUCGACUCGCCCCCGGGAGAUUUUUUCCUCGAGCAA

Variants at the floor of the assay were thinned out. A value given as a limit tells only on which side of the number the result lay.

The data set covers variants of B1. The data set can be described thus: nonsense suppression (GFP-seq) (ratio to wild type); higher = more function; SUP4oc tRNA, yeast GFP reporter sort-seq. An outline of the steps:
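Raffinose/galactose medium with 80 mg/L adenine was used to grow yeast carrying genome-integrated tRNA variants (~3% random-mutation library), RFP, and a galactose-driven GFP ochre reporter. Cells went into GFP/RFP bins, which were Illumina-sequenced, and variants with ≥100 reads and ≥30 cells were scored. Nonsense suppression (GFPSEQ) is the per-bin median GFP/RFP weighted by estimated cell share and expressed relative to the unmutated parent tRNA.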
CUCUCGGUAGCCAAGUUGGUUUAAGGCGCAAGACUUUAAUUUAUCACUACGAAAUCUUGAGCUUGGGCGUUCGACUCGCCCCCCGGAGAUUUUUUCCUCGAGCAA: the nonsense suppression is at most 0.026.

With CUCUCGGUAGCCAAGUUGGUUUAAGGCGCAAGACUUUAAUUUAUCACUACGAAAUCUUGACAUCGGGCGUUCGACUCGCCCCCUGGAGAUUUUUUCCUCGAGCAA, the nonsense suppression was found to be 0.199.

Consider CUCUCGGUAGCCAAGUUGGUUUAAGGCGCAAGACUUUAAUUUAUCACUACGAAAUCUUGAGCUCGGACGUUCGACUCGCCCCCGGGAGAUUUUUUCCUCGAGCAA, for which the nonsense suppression is at most 0.026.

On to CUCUCGGUAGCCAAGUUGGUUUAAGGCGCAAGACUUUAAUUUAUCACUACGAAAUCUUGAUAUCGGGCGUUCGAGUCGCCCCCGGGAGAUUUUUUCCUCGAGCAA, for which the nonsense suppression came to 1.08.

CUCUCGGUAGCCAAGUUGGUUUAAGGCGCAAGACUUUAAUUUAUCACUACGAAAUCUUGACAUCGGGCGUUCGACUCGCCCCCGGGAUAUUUUUUCCUCGAGCAA: the nonsense suppression was determined as 0.0792.

As for CUCUCGGUAGCCAAGUUGGUUUAAGGCGCAAGACUUUAAUUUAUCACUACGAAAUCUUGACAUCGGGCGUUCGACUCGCCCCCGGGAAAUUUUUUCCUCGAGCAA, the nonsense suppression is 0.0268.

For CUCUCGGUAGCCAAGUUGGUUUAAGGCGCAAGACUUUAAUUUAUCACUACGAAAUCUUGAGAACGUGCGUACGACUCGCCCCCGGGGGAUUUUUUCCUCGAGCAA, the nonsense suppression was at most 0.026.

For CUCUCGGUAGCCAAGUUGGUUUAAGGCGCAAGACUUUAAUUUAUCACUACGAAAUCUUGAGUUCGGGCGUUCGAGUCGCCCCCGGGAGAUUUUUUCCUCGAGCAA, the nonsense suppression amounted to 0.201.

Turning to CUCUCGGUAGCCAAGUUGGUUUAAGGCGCAAGACUUUAAUUUAUCACUACGAAAUCUUGAGUUCGGGCGUUCGACUCGCCCCCGGGAGAUUUUUUCCUCGAGCAA, the nonsense suppression was 0.193.

Consider CUCUCGGUAGCCAAGUUGGUUUAAGGCGCAAGACUUUAAUUUAUCACUACGAAAUCUUGAUAUCGGGCGUUCGACUCGCCCCCGGGAGAUUUUUUCCUCGAGCAA, for which the nonsense suppression came to 1.03.

For the variant CUCUCGGUAGCCAAGUUGGUUUAAGGCGCAAGACUUUAAUUUAUCACUACGAAAUCUUGAGAACGGGCGUUUGACUCGCCCCCGGGAGAUUUUUUCCUCGAGCAA, the nonsense suppression stood at 0.133.

Regarding CUCUCGGUAGCCAAGUUGGUUUAAGGCGCAAGACUUUAAUUUAUCACUACGAAAUCUUGAGUUCGGGCGUGCGACUCGCCCCCGGGAGAUUUUUUCCUCGAGCAA, the nonsense suppression is at most 0.026.

Regarding CUCUCGGUAGCCAAGUUGGUUUAAGGCGCAAGACUUUAAUUUAUCACUACGAAAUCUUGAUAUCGGGCGUUCGACUCUCCCCCGGGAGAUUUUUUCCUCGAGCAA, the nonsense suppression was found to be 0.165.

On to CUCUCGGUAGCCAAGUUGGUUUAAGGCGCAAGACUUUAAUUUAUCACUACGAAAUCUUGAGUUCGGGCGUUCGACUCGCCCCCCGGAGAUUUUUUCCUCGAGCAA, for which the nonsense suppression was found to be 0.0347.

Consider CUCUCGGUAGCCAAGUUGGUUUAAGGCGCAAGACUUUAAUUUAUCACUACGAAAUCUUGAUAUCGGUCGUUCGACUCGCCCCCGGGAGAUUUUUUCCUCGAGCAA, for which the nonsense suppression is at most 0.026.

Consider CUCUCGGUAGCCAAGUUGGUUUAAGGCGCAAGACUUUAAUUUAUCACUACGAAAUCUUGAUAUCGGACGUUCGACUCGCCCCCGGGAGAUUUUUUCCUCGAGCAA, for which the nonsense suppression is 0.135.

On to CUCUCGGUAGCCAAGUUGGUUUAAGGCGCAAGACUUUAAUUUAUCACUACGAAAUCUUGAUACCGGGCGUUCGACUCGCCCCCGGGAGAUUUUUUCCUCGAGCAA, for which the nonsense suppression turned out to be 0.808.

Turning to CUCUCGGUAGCCAAGUUGGUUUAAGGCGCAAGACUUUAAUUUAUCACUACGAAAUCUUGAUAGCGGGCGUUCGACUCGCCCCCGGGAGAUUUUUUCCUCGAGCAA, the nonsense suppression amounted to 0.232.

Regarding CUCUCGGUAGCCAAGUUGGUUUAAGGCGCAAGACUUUAAUUUAUCACUACGAAAUCUUGACAUCGGGCCUUCGACUCGGCCCCCGGAGAUUUUUUCCUCGAGCAA, the nonsense suppression was at most 0.026.

Consider CUCUCGGUAGCCAAGUUGGUUUAAGGCGCAAGACUUUAAUUUAUCACUACGAAAUCUUGAGAACGGGCGUUCGACUCGCCCUCGGGAGAUUUUUUCCUCGAGCAA, for which the nonsense suppression amounted to 0.178.

For CUCUCGGUAGCCAAGUUGGUUUAAGGCGCAAGACUUUAAUUUAUCACUACGAAAUCUUGAUAUCGGGCGUACGACUCGCCCCCGGAAGAUUUUUUCCUCGAGCAA, the nonsense suppression was at most 0.026.

For CUCUCGGUAGCCAAGUUGGUUUAAGGCGCAAGACUUUAAUUUAUCACUACGAAAUCUUGAGGUCGGGCGUUCGAAUCGCCCCCGGGAGAUUUUUUCCUCGAGCAA, the nonsense suppression is 0.219.

Consider CUCUCGGUAGCCAAGUUGGUUUAAGGCGCAAGACUUUAAUUUAUCACUACGAAAUCUUGAGGUCGGGCGUUCGAGUCGCCCCCGGGAGAUUUUUUCCUCGAGCAA, for which the nonsense suppression was determined as 0.205.

Consider CUCUCGGUAGCCAAGUUGGUUUAAGGCGCAAGACUUUAAUUUAUCACUACGAAAUCUUGAGAACGGGCGUUCGAGUCGCCCCCGGGAGAUUUUUUCCUCGAGCAA, for which the nonsense suppression was found to be 1.13.

As to CUCUCGGUAGCCAAGUUGGUUUAAGGCGCAAGACUUUAAUUUAUCACUACGAAAUCUUGACAUCGGGCGUUCAACUCGCCCCCGGGAGAUUUUUUCCUCGAGCAA, the nonsense suppression was 0.213.

On to CUCUCGGUAGCCAAGUUGGUUUAAGGCGCAAGACUUUAAUUUAUCACUACGAAAUCUUGAGCUCGGGCGUUCGACUCACCCCCGGGAGAUUUUUUCCUCGAGCAA, for which the nonsense suppression is at most 0.026.

For CUCUCGGUAGCCAAGUUGGUUUAAGGCGCAAGACUUUAAUUUAUCACUACGAAAUCUUGAGGUCGGGCGUUCGAUUCGCCCCAGGGAGAUUUUUUCCUCGAGCAA, the nonsense suppression is at most 0.026.

Regarding CUCUCGGUAGCCAAGUUGGUUUAAGGCGCAAGACUUUAAUUUAUCACUACGAAAUCUUGAGCUCGGGCGUUCGACUCGCCCCCGAGAGAUUUUUUCCUCGAGCAA, the nonsense suppression is at most 0.026.

With CUCUCGGUAGCCAAGUUGGUUUAAGGCGCAAGACUUUAAUUUAUCACUACGAAAUCUUGAGUUCGGGCGUUCGACUCACCCCCGGGAGAUUUUUUCCUCGAGCAA, the nonsense suppression is 0.0537.

As for CUCUCGGUAGCCAAGUUGGUUUAAGGCGCAAGACUUUAAUUUAUCACUACGAAAUCUUGAUAUCGGGCGUUCGACUCGCUCCCGGGAGAUUUUUUCCUCGAGCAA, the nonsense suppression was 0.677.

Regarding CUCUCGGUAGCCAAGUUGGUUUAAGGCGCAAGACUUUAAUUUAUCACUACGAAAUCUUGACAUCGGACGUUCGACUCGCCCCCGGGAGAUUUUUUCCUCGAGCAA, the nonsense suppression stood at 0.0647.

For CUCUCGGUAGCCAAGUUGGUUUAAGGCGCAAGACUUUAAUUUAUCACUACGAAAUCUUGACAUCGGGCGUUCGACUCGCCCCCGCGAGAUUUUUUCCUCGAGCAA, the nonsense suppression stood at 0.045.

As for CUCUCGGUAGCCAAGUUGGUUUAAGGCGCAAGACUUUAAUUUAUCACUACGAAAUCUUGAUAUCGGGCGUUCGACUCGCCCUCGGGAGAUUUUUUCCUCGAGCAA, the nonsense suppression is 0.73.

With CUCUCGGUAGCCAAGUUGGUUUAAGGCGCAAGACUUUAAUUUAUCACUACGAAAUCUUGAGGUCGGGCGUUCGACUCUCCCCCGGGAGAUUUUUUCCUCGAGCAA, the nonsense suppression worked out at 0.0339.

With CUCUCGGUAGCCAAGUUGGUUUAAGGCGCAAGACUUUAAUUUAUCACUACGAAAUCUUGAGUCCGGGCGUUCGACUCGCCCCCGGGAGAUUUUUUCCUCGAGCAA, the nonsense suppression is at most 0.026.

Consider CUCUCGGUAGCCAAGUUGGUUUAAGGCGCAAGACUUUAAUUUAUCACUACGAAAUCUUGACAUCGGGCGUUCGACUCAUCCCCGGGAGAUUUUUUCCUCGAGCAA, for which the nonsense suppression was at most 0.026.

Take CUCUCGGUAGCCAAGUUGGUUUAAGGCGCAAGACUUUAAUUUAUCACUACGAAAUCUUGAUUUCGGGCGUUCGACUCGCCCCCGGGAGAUUUUUUCCUCGAGCAA: the nonsense suppression is 0.0397.

Consider CUCUCGGUAGCCAAGUUGGUUUAAGGCGCAAGACUUUAAUUUAUCACUACGAAAUCUUGAGGUCGGACGUUCGACUCGCCCCCGGGAGAUUUUUUCCUCGAGCAA, for which the nonsense suppression was at most 0.026.

Regarding CUCUCGGUAGCCAAGUUGGUUUAAGGCGCAAGACUUUAAUUUAUCACUACGAAAUCUUGACAUCGGGCGUCCGACUCGCCCCCGGGAGAUUUUUUCCUCGAGCAA, the nonsense suppression was 0.061.

Turning to CUCUCGGUAGCCAAGUUGGUUUAAGGCGCAAGACUUUAAUUUAUCACUACGAAAUCUUGAGAACGGGUGUUCGACUCGCCCCCGGGAGAUUUUUUCCUCGAGCAA, the nonsense suppression amounted to 0.755.

Take CUCUCGGUAGCCAAGUUGGUUUAAGGCGCAAGACUUUAAUUUAUCACUACGAAAUCUUGACACCGGGCGUUCGACUCGCCCCCGGGAGAUUUUUUCCUCGAGCAA: the nonsense suppression worked out at 0.196.

Turning to CUCUCGGUAGCCAAGUUGGUUUAAGGCGCAAGACUUUAAUUUAUCACUACGAAAUCUUGACAGCGGGCGUUCGACUCGCCCCCGGGAGAUUUUUUCCUCGAGCAA, the nonsense suppression came out at 0.12.

CUCUCGGUAGCCAAGUUGGUUUAAGGCGCAAGACUUUAAUUUAUCACUACGAAAUCUUGAGGUCCGGCGUUCGACUCGCCCCCGGGAGAUUUUUUCCUCGAGCAA: the nonsense suppression was at most 0.026.

CUCUCGGUAGCCAAGUUGGUUUAAGGCGCAAGACUUUAAUUUAUCACUACGAAAUCUUGAUAUCGGGCGUUCGAUUCGCCCCCGAGAGAUUUUUUCCUCGAGCAA: the nonsense suppression is 1.04.

As to CUCUCGGUAGCCAAGUUGGUUUAAGGCGCAAGACUUUAAUUUAUCACUACGAAAUCUUGACAUCGGGCGUUCGACUCUCCCCCGGGAGAUUUUUUCCUCGAGCAA, the nonsense suppression stood at 0.13.

For CUCUCGGUAGCCAAGUUGGUUUAAGGCGCAAGACUUUAAUUUAUCACUACGAAAUCUUGAGCUGGGGCGUUCGACUCGCCCCCGGGAGAUUUUUUCCUCGAGCAA, the nonsense suppression is at most 0.026.

In the case of CUCUCGGUAGCCAAGUUGGUUUAAGGCGCAAGACUUUAAUUUAUCACUACGAAAUCUUGAGGUCGGGCGUUCGACUCGCUGCCGGGAGAUUUUUUCCUCGAGCAA, the nonsense suppression was at most 0.026.

CUCUCGGUAGCCAAGUUGGUUUAAGGCGCAAGACUUUAAUUUAUCACUACGAAAUCUUGAUAUCGGGCGUUCGACCCGCCCCCGGGAGAUUUUUUCCUCGAGCAA: the nonsense suppression was found to be 0.911.

CUCUCGGUAGCCAAGUUGGUUUAAGGCGCAAGACUUUAAUUUAUCACUACGAAAUCUUGACAUCGGGCGUUCGACCCGCCCCCGGGAGAUUUUUUCCUCGAGCAA: the nonsense suppression is 0.23.

With CUCUCGGUAGCCAAGUUGGUUUAAGGCGCAAGACUUUAAUUUAUCACUACGAAAUCUUGAGAACGGGCGUUCGACUCGCCCCCGGGAGAUUUUUUCCUCGAGCAA, the nonsense suppression amounted to 1.05.

As for CUCUCGGUAGCCAAGUUGGUUUAAGGCGCAAGACUUUAAUUUAUCACUACGAAAUCUUGAGGUCGGGCGUUCGACUCGCCCCAGGGAGAUUUUUUCCUCGAGCAA, the nonsense suppression is at most 0.026.

Take CUCUCGGUAGCCAAGUUGGUUUAAGGCGCAAGACUUUAAUUUAUCACUACGAAAUCUUGAGAACGGGCGUUCGAGCCGCCCCCGGGAGAUUUUUUCCUCGAGCAA: the nonsense suppression came to 1.19.

CUCUCGGUAGCCAAGUUGGUUUAAGGCGCAAGACUUUAAUUUAUCACUACGAAAUCUUGAGUUCGGUCUUUCGACUCGCCCCCGGGAGAUUUUUUCCUCGAGCAA: the nonsense suppression is at most 0.026.

In the case of CUCUCGGUAGCCAAGUUGGUUUAAGGCGCAAGACUUUAAUUUAUCACUACGAAAUCUUGAGGCCGAGCGUUCGACUCGCCCCCGGGAGAUUUUUUCCUCGAGCAA, the nonsense suppression was at most 0.026.
